Measurements taken from PMC11494403 (Nature plants, 2024).

Key:
[1] = MST, binding to Alexa Fluor 647-labelled oligogalacturonide OG7–13^647; conditions: relative to wild-type RALF22
Method in brief: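 Wild-type or mutant peptide, titrated from 200µM, against 40nM Alexa Fluor 647-labelled, fully demethylesterified 7-13mer oligogalacturonide. Incubated 10min at RT, then thermophoresis on a Monolith NT.115 at medium MST power and 80% LED excitation. Data kept only at S/N >5 with no aggregation or ligand-induced initial fluorescence change. Kd averaged over 3 independent experiments.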

RHs = conditions: 2 day exposure to exogenous RALF1; cited from earlier work
root = conditions: RALF1-induced; cited from earlier work

In the case of “AQKKYISYGAMARNSVPCSARGASYYNCQAGAQANPYSRGCSTITRCRR [RALF22^R82A,R90A,R100A]”, the “fold reduction in affinity for OG7–13^647” value [1] is reported as 5.2 fold.

For “RALF1: exogenous RALF1 peptide of an earlier study (ATTKYISYQSLKRNSVPCSRRGASYYNCQNGAQANPYSRGCSKIARCRS; Protein RALF-like 1; UniProt Q9SRY3 72-120, looked up)”, the root hair length (RHs) is given as “longer RHs” and the root growth (root) is given as “root growth inhibition”.
